Assay results published in ChEMBL document CHEMBL2062442, “Synthesis and biological evaluation of new N-acyl-homoserine-lactone analogues, based on triazole and tetrazole scaffolds, acting as LuxR-dependent quorum sensing modulators” (Bioorg Med Chem, 2012).
Calls of active or inactive are those of the source. The rule behind the calls is not given here.

Assays:
Assay type in all cases: functional
[1] = target: T1, Transcriptional activator protein LuxR (Aliivibrio fischeri, UniProt P12746); assay: Agonist activity at Vibrio fischeri LuxR expressed in Escherichia coli NM522 coexpressing LuxCDABE assessed as activation of 3-oxoC6-HSL-induced quorum sensing activation measured after 4 to 5 hrs by reporter gene assay
T1 sequence (P12746 whole entry): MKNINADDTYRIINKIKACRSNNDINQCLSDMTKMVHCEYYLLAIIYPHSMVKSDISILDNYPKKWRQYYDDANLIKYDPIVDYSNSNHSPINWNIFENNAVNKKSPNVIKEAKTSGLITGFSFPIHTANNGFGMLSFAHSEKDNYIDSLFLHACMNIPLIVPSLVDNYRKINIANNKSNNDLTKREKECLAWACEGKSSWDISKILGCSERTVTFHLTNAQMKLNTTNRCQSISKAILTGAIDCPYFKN
Outline: (§1)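 E. coli biosensor carrying pSB401, in which V. fischeri luxR and the luxI promoter drive P. luminescens luxCDABE. Cultures were grown to exponential phase in Luria broth with tetracycline (20) at 30 °C. Analogues were added alone at up to 200 in microtitre plates. Luminescence was read after 4–5 h, at the maximal ratio of induced to background light. EC50 is the concentration giving 50% bioluminescence intensity.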

[2] = target: T2, Transcriptional activator protein LuxR (Aliivibrio fischeri) (UniProt P12746); assay: Agonist activity at Vibrio fischeri LuxR expressed in Escherichia coli NM522 coexpressing LuxCDABE assessed as activation of 3-oxoC6-HSL-induced quorum sensing activation measured after 4 to 5 hrs by reporter gene assay relative to control; outline: as §1
T2 sequence (whole entry): T1 sequence (P12746 whole entry)

[3] = target: T2, Transcriptional activator protein LuxR (Aliivibrio fischeri); assay: Agonist activity at Vibrio fischeri LuxR expressed in Escherichia coli NM522 coexpressing LuxCDABE assessed as activation of 3-oxoC6-HSL-induced quorum sensing activation at 200 uM measured after 4 to 5 hrs by reporter gene assay; outline: as §1
[4] = target: T1, Transcriptional activator protein LuxR; assay: Antagonist activity at Vibrio fischeri LuxR expressed in Escherichia coli NM522 coexpressing LuxCDABE assessed as inhibition of 3-oxoC6-HSL-induced quorum sensing activation measured after 4 to 5 hrs by reporter gene assay
Outline: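 The inhibition read-out is the decrease in bioluminescence induced by 200 nM 3-oxo-C6-HSL in E. coli carrying pSB401 (V. fischeri luxR/luxI promoter fused to P. luminescens luxCDABE). Cells were grown to exponential phase in Luria broth with tetracycline at 30 °C. Light was quantified by luminometer in microtitre plates after 4–5 h, when the ratio of induced to background light peaked.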

| Activity [3] | IC50 ([4]; read-out: IC50) | SMILES | further results |
| --- | --- | --- | --- |
|  |  | CCCCCCc1nnnn1C1CCOC1=O (racemic) | EC50 [1]: 35 µM; Activity [2]: 102 RLU |
| inactive | 94 µM | CCCCCc1cn(CC(=O)OCC)nn1 |  |
| inactive |  | CCCCCc1cn(CC(N)=O)nn1 | IC50 [4]: Not Active |
| inactive |  | CCCCCCCCCCCCn1cc(CC(=O)OCC)nn1 |  |
|  |  | CCCCCc1nnnn1C1CCOC1=O (racemic) | EC50 [1]: 10 µM; Activity [2]: 59 RLU |
| inactive |  | CCCCCCCCCCCCc1cn(CC(=O)O)nn1 |  |
|  | 74 µM | CCCCCCn1nnnc1C1CCOC1=O (racemic) |  |
| inactive |  | CCCCCCCCCCCCn1cc(CC(=O)O)nn1 |  |
| inactive |  | CCCCCc1cn(CC(=O)NO)nn1 | IC50 [4]: Not Active |
| inactive |  | CCCCCn1cc(CC(=O)O)nn1 |  |
| inactive |  | CCCCCn1cc(CC(=O)OCC)nn1 |  |
| inactive |  | CCCCCc1cn(CC(=O)O)nn1 | IC50 [4]: Not Active |
| inactive |  | CCCCCCCCCCCCc1cn(CC(=O)OCC)nn1 |  |
| inactive | 51 µM | CCCCCc1cn(C2CCOC2=O)nn1 (racemic) |  |
|  | > 200 µM | CCCCn1nnnc1C1CCOC1=O (racemic) |  |
|  | > 200 µM | CCCCCCn1nnnc1CC(=O)OCC |  |
|  | 80 µM | CCCCCn1nnnc1C1CCOC1=O (racemic) |  |
